Rows were chosen to be rich in hits. Some 2.3% of all compounds tested hit in one or more screens of this group.
Ecoli tolC: growth inhibitors of E. coli tolC mutant, primary screen, strain BW25113 ΔtolC::kan, 384-well; AID 573, 2007; growth inhibition, % at 10 µM (by protocol); OD615; actives 2.2% (n = 65,000);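 active = growth inhibition at or above a cutoff equal to the mean over every tested compound plus 3 SD, cut at about 60% in these data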;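 note: growth measured after 20 h incubation at 37 °C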
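System: E. coli ΔtolC::kan strain BW25113; Buffer or medium: LB broth supplemented with 50 µg/mL kanamycin; Compound: 10 µM final, single dose; Incubation: bacterial growth with compound for 20 h at 37 °C; Signal: A615 absorbance measurement; Evaluation: growth inhibition in percent.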
HePTP inhibitor: inhibitors of human HePTP phosphatase, primary screen, biochemical, absorbance, leukemia target; inhibition, % at 20 µM; actives 0.64% (n = 110,000); recombinant HePTP phosphatase activity, OD absorbance; AID 521, 2006; Tyrosine-protein phosphatase non-receptor type 7 (Homo sapiens), P35236; in the data active = inhibition above about 50%;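 note: plate controls were vehicle for no effect and reference inhibitor for full effect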
AP ELISA ortho: alternative complement pathway inhibitors, primary screen, biochemical, ELISA, human serum, orthogonally pooled compounds; LPS-coated ELISA, C3 deposition; tested in compound mixtures; actives 0.08% (n = 62,000); AID 1235, 2008; inhibition, % at 5 µM;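 active = inhibition above 30% in each of the two pooled mixtures holding the compound, so the lower value exceeds 30%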;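 note: 0% = serum in Mg-EGTA without compound and 100% = EDTA serum blank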
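Medium: diluted human serum in Mg2+-EGTA GVB++. Assay system: human serum complement alternative pathway, C3 deposition onto LPS. Also added: Plate-bound LPS. Technique: Anti-C3 ELISA, OD 450 nm. Measure: percent inhibition. Incubation: 1 h at 37 °C. Dosing: 5 µM each compound, pools of ten, 50 µM per pool.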
Ecoli WT expand: growth inhibitors of wild-type E. coli, primary screen, strain BW25113, expanded library, OD600. actives 0.15% (n = 98,000). growth inhibition, % at 100 µM. AID 710, 2007. OD600 absorbance;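 active = growth inhibition above about 50% at one test dose, limit read from the data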;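 note: growth measured after 20 h incubation at 37 °C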
PLAP activator: PLAP enzyme activators, biochemical, luminescence, HTS; activation fold at 20 µM; purified PLAP enzyme, luminescent substrate read-out; active compounds read high; actives 1.2% (n = 96,000); AID 696, 2007; in the data active = activation fold above about 2
Target sequence (P05187 whole entry, looked up): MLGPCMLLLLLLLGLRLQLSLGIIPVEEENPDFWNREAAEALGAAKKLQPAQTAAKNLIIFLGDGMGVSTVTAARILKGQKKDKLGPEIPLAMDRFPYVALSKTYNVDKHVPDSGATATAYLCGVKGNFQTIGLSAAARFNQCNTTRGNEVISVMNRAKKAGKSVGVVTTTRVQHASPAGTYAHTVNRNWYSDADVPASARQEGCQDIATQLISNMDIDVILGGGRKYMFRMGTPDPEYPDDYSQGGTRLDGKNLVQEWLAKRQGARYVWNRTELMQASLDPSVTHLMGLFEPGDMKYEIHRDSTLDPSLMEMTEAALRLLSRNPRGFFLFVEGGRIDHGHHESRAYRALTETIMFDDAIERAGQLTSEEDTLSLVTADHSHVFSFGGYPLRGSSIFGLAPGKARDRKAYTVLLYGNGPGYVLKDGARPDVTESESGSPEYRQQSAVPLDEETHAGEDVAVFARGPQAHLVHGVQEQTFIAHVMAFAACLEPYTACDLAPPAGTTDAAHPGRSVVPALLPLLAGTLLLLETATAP
* hit, by the source's call; · = not tested or not shown; ! = a repeat was not active.

SMILES | Ecoli tolC | HePTP inhibitor | AP ELISA ortho | Ecoli WT expand | PLAP activator
CCCCc1nc(SCC(=O)Nc2ccc(S(N)(=O)=O)cc2)n[nH]1 | -0.5 | -4.2 | 7.4 | -1.0 | 2*
CCc1cc(C(=O)COc2ccccc2F)c(O)cc1O | 100.0* | -4.4 | 17.2 | 18.0 | 0.9
CCc1ccc(-n2nnnc2SCC(=O)NNC(=O)c2ccco2)cc1 | · | · | · | 2.0 | 2.3*
Cc1ccc(C)c(NC(=S)NNC(=O)c2ccc(Br)o2)c1 | · | · | · | 4.0 | 2.3*
C=CCN1C(=O)C(CC(=O)Nc2ccc(C)cc2)SC1=Nc1c(C)n(C)n(-c2ccccc2)c1=O (centres undefined) | · | · | · | 5.0 | 2.1*
O=C(CSc1nc2ccccc2[nH]1)NC(c1ccccc1)c1ccccc1 | · | 5.6 | · | · | ·
Cc1ccc(C(C)C)c(OCC(=O)Nc2ccc(I)cc2Cl)c1 | · | 1.3 | · | · | ·
Cc1ccc(S(=O)(=O)NC(=O)Nc2ccccc2I)cc1 | · | 6.5 | · | · | ·
Cc1ccc2c3c1C1(C(=O)N3C(C)(C)CC2C)C(C#N)=C(N)Oc2cc(O)ccc21 (centres undefined) | 97.0* | -5.3 | 14.0 | -3.0 | 0.9
COc1ccc(C(=O)CSc2ncn[nH]2)cc1OC | -17.0 | -1.7 | 7.5 | 1.0 | 2.1*
O=C(c1ccccc1CCc1ccccc1)N1CCN(c2ccccn2)CC1 | 79.4* | 2.4 | 10.2 | -3.0 | 1.4
Cc1cc(-n2[nH]c(C)c(C)c2=O)nc(-c2ccccc2O)n1 | 8.0 | 4.0 | -2.3 | · | 2.5*
C=CCn1c(=O)c(C(=O)Nc2cccc(C)c2)c(O)c2ccccc21 | · | -4.7 | · | · | ·
CCCC(=O)c1ccc(N2CCCCCC2)c(F)c1 | 67.7* | 7.5 | 5.3 | -8.0 | 1.1
O=S(=O)(Nc1ncnc2sc3c(c12)CCC3)c1ccc(Cl)s1 | 62.8* | 31.5 | 14.0 | -2.0 | 1.4
COc1ccc(OC)c(C2c3c(-c4ccccc4)n[nH]c3C(=O)N2c2ccccc2)c1 (centres undefined) | · | -2.8 | · | · | ·
Cc1ccc(OCC(=O)N2CCN(c3ccccn3)CC2)c(Br)c1 | · | 10.6 | · | · | ·
C=CCNC(=S)NNC(=O)C(CCC(C)C)CC(C)O (centres undefined) | · | · | · | 0.0 | 2.7*
CC1=C(C(=O)Nc2cccc(Cl)c2C)C(c2ccc([N+](=O)[O-])cc2)NC(=S)N1 (centres undefined) | · | -3.1 | · | · | ·
Cc1cc(N2CCN(c3ccccc3)CC2)nc(-c2ccccc2O)n1 | · | -20.6 | · | -11.0 | 1.2
O=C(c1cc2nc(-c3ccccc3)cc(-c3ccccc3)n2n1)N1CCOCC1 | · | -17.3 | · | · | ·
N#Cc1nc(Cc2ccccc2)oc1NCc1cccnc1 | 6.3 | 4.1 | -6.5 | · | ·
CN1CCN(C(=O)CC23CC4CC(CC(C4)C2)C3)CC1 | -15.3 | 103.9*! | -11.6 | -3.0 | 1.2
O=C1NC(=S)N(c2ccccc2)C(=O)/C1=C/c1ccc(-c2ccc(Cl)c(C(=O)O)c2)o1 | · | 22.7 | · | · | ·
O=C(/C=C/c1ccc2c(c1)OCO2)Nc1ccccc1I | · | 1.0 | · | · | ·
SMILES | Ecoli tolC | HePTP inhibitor | AP ELISA ortho | Ecoli WT expand | PLAP activator
Cc1csc(NC(=O)c2nc(-c3ccccc3)n(-c3ccccc3)n2)n1 | 1.0 | 8.0 | 18.7 | -6.0 | 2.8*
CC(=O)CC(=O)Nc1cc(Cl)ccc1C | · | 10.5 | · | · | ·
COc1cccc(C2/C(=C(/O)c3ccc(C)cc3)C(=O)C(=O)N2Cc2ccco2)c1 (centres undefined) | 76.8* | 10.5 | · | · | ·
Cc1ccc(Cl)cc1NC(=O)CC(O)(C(F)(F)F)C(F)(F)F | 98.9* | 2.3 | 13.4 | 31.0 | 0.9
COc1cc(CSc2ncn[nH]2)c(OC)cc1CSc1ncn[nH]1 | -11.0 | 1.3 | 1.5 | 9.0 | 1.1
CC(=O)c1ccc(Nc2cc(C)nc3ncnn23)cc1 | · | -10.5 | · | · | ·
COc1ccc(NS(=O)(=O)c2cc(C)ccc2NC(=O)c2cc(C)oc2C)cc1 | 86.6* | 3.8 | 17.0 | 1.0 | 1.2
CCOC(=O)c1c(NC(=O)CN2CCCCC2)sc2c1CCN(C(=O)OCC)C2 | 96.0* | -1.4 | 11.9 | -5.0 | 1.5
CC(/C=C/c1ccccc1)=N\N=C1\NC(=O)C(Cc2ccccc2)S1 (centres undefined) | · | 103.6* | · | · | ·
Cc1n[nH]c(C)c1Sc1ccccc1N=Cc1ccc2ccccc2c1 | · | 2.3 | · | · | ·
CC(C)c1nccn1S(=O)(=O)c1ccc(Cl)cc1Cl | · | 2.5 | · | · | ·
COc1ccc(OC)c(-c2cc(C(=O)N3CCc4ccccc4C3)no2)c1 | 69.2* | 9.4 | 10.6 | -19.0 | 1.1
COc1ccccc1-c1nnc(NC(=O)c2ccc(S(=O)(=O)N(C)C)cc2)o1 | 96.0* | 9.9 | 9.5 | 0.0 | 1.1
Cc1ccc(Cl)cc1NC(=O)CSc1nc2ccc(N3C(=O)c4ccccc4C3=O)cc2s1 | · | 2.0 | · | · | ·
CC1=C(C#N)c2nc(N)c(C#N)c(C)c2/C1=C/c1ccc(-c2ccc([N+](=O)[O-])cc2C)o1 | · | 5.2 | · | · | ·
O=c1[nH]c(NCCCO)nc2c1C1(CCCC1)Cc1ccccc1-2 | 65.4* | -0.8 | 7.0 | 20.0 | 1.3
COc1cc(/C=C2\C(=O)NC(=O)N(c3cccc(C)c3)C2=O)c([N+](=O)[O-])cc1OC | · | -0.6 | · | · | ·
CCOC(=O)N1CCC(NC(=O)C2CCCN(C(=O)N3CCOc4ccccc43)C2)CC1 (centres undefined) | -20.5 | 6.8 | 4.4 | 1.0 | 1.7
Cc1c(-c2ccc(Cl)cc2Cl)nc2ccccc2c1C(=O)O | · | -1.0 | · | · | ·
O=[N+]([O-])c1ccc(/C(=N\Nc2ccccc2)c2cc(O)ccc2O)cc1 | · | 10.2 | · | · | ·
CCn1c(C)nc2cc(C(=O)n3cc(C(=O)c4cc(F)ccc4O)cn3)ccc21 | -2.4 | 5.9 | 2.8 | · | 2.1*
CCCc1cnc(-c2ccc(F)cc2)nc1 | · | 7.0 | · | · | ·
CN(C)c1ccc(/C=N/Nc2nnc3c(n2)[nH]c2ccc(Br)cc23)cc1 | · | -12.7 | · | · | ·
O=C1c2[nH]nc(-c3ccccc3O)c2C(c2cccc(Cl)c2)N1CC1CCCO1 (centres undefined) | 88.0* | 3.6 | 5.2 | 6.0 | 1.5
COc1cccc(-c2cc(C(=O)N3CCc4ccccc4C3)no2)c1 | 90.1* | 13.0 | 10.8 | -8.0 | 1.2
Cc1nn(Cc2ccc(Cl)c(Cl)c2)c(C)c1NC(=O)c1cn(-c2ccccc2)nc1-c1ccccc1 | · | · | · | -7.0 | 2.7*
